Measured values: ChEMBL document CHEMBL1157541, “Identification and characterization of 4-chloro-N-(2-{[5-trifluoromethyl)-2-pyridyl]sulfonyl}ethyl)benzamide (GSK3787), a selective and irreversible peroxisome proliferator-activated receptor delta (PPARdelta) antagonist” (J Med Chem, 2010)
Calls of active or inactive are those of the source. No cut-off for these calls is given here.

Columns and labels:
[1] = biological target: T1, Peroxisome proliferator-activated receptor alpha (Homo sapiens, UniProt Q07869); assay: Displacement of [3H]GW2433 from human PPARalpha receptor by ligand displacement assay
T1 sequence (Q07869 whole entry): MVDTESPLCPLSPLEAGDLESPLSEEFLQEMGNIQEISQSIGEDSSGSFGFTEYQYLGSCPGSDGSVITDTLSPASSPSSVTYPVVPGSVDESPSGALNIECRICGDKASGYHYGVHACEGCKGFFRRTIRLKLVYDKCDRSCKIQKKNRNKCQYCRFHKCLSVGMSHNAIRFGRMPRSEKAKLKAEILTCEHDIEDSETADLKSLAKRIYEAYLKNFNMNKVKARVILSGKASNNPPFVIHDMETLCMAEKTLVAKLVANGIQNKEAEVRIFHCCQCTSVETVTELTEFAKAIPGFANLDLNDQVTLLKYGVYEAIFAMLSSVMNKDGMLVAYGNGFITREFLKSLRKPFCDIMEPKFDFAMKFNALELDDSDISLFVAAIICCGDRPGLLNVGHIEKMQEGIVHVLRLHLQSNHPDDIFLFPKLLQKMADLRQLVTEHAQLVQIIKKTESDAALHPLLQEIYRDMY

[2] = biological target: T2, Peroxisome proliferator-activated receptor gamma (Homo sapiens, UniProt P37231); assay: Inhibition of human PPARgamma receptor by ligand displacement assay
T2 sequence (P37231 whole entry): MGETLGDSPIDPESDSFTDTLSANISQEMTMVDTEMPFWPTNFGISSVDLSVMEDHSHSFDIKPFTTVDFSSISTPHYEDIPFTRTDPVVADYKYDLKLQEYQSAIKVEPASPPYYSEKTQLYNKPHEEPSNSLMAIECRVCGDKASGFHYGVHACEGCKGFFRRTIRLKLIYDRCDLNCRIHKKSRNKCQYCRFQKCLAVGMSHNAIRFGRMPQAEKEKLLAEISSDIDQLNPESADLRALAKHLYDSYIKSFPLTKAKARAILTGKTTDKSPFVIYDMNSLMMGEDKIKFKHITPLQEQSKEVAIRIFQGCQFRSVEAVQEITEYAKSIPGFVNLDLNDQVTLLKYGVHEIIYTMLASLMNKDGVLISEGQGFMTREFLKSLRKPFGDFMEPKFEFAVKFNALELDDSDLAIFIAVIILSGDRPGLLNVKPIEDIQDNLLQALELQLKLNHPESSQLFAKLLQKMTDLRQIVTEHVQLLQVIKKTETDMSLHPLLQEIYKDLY

[3] = biological target: T3, Peroxisome proliferator-activated receptor delta (Homo sapiens, UniProt Q03181); assay: Inhibition of human PPARdelta receptor by ligand displacement assay
T3 sequence (Q03181 whole entry): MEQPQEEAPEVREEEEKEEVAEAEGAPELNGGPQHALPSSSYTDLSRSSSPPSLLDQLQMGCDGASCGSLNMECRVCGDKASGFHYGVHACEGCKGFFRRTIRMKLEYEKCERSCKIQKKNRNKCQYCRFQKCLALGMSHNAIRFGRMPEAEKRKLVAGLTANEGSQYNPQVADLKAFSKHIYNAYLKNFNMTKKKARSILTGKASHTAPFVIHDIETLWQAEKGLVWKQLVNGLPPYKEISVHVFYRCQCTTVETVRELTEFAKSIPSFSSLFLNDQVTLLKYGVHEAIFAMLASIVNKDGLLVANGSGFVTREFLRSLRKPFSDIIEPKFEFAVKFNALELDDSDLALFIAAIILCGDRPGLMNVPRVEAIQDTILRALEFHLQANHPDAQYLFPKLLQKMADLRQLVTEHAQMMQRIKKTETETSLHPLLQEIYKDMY

Homo sapiens [4] = species on record: Homo sapiens; assay: Inhibition of against 2-(4-((2-(3-fluoro-4-(trifluoromethyl)phenyl)-4-methylthiazol-5-yl)methylthio)-2-methylphenoxy)acetic acid-induced CPT1a gene expression in human skeletal muscle cell at 10 to 10000 nM; assay type: functional
Summary of the method: (§1)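 Human skeletal muscle cells were stimulated with PPARδ agonist to induce transcription of the target genes CPT1a and PDK4. Compound was co-tested at various doses, and antagonism of the agonist-stimulated expression was read out.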

Homo sapiens [5] = species on record: Homo sapiens; assay: Inhibition of against 2-(4-((2-(3-fluoro-4-(trifluoromethyl)phenyl)-4-methylthiazol-5-yl)methylthio)-2-methylphenoxy)acetic acid-induced PDK4 gene expression in human skeletal muscle cell at 10 to 10000 nM; assay type: functional; summary of the method: as §1
Homo sapiens [6] = species on record: Homo sapiens; assay: Inhibition of CPT1a gene expression in human skeletal muscle cell at 10 to 10000 nM; assay type: functional
Summary of the method: (§2)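 Human skeletal muscle cells were treated with compound at various doses without added agonist. Basal CPT1a and PDK4 transcript expression was assessed.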

Homo sapiens [7] = species on record: Homo sapiens; assay: Inhibition of PDK4 gene expression in human skeletal muscle cell at 10 to 10000 nM; assay type: functional; summary of the method: as §2
SW480 = assay: Antiproliferative against human SW480 cells at 10 uM; assay type: functional, cell-based
Summary of the method: (§3)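 Colorectal lines (SW480, HCT116, DLD1, RKO) and non-colorectal lines (A549, HEK293) were incubated with compound for 3 days at concentrations up to 10 μM. Proliferation was compared with DMSO vehicle. Staurosporine and actinomycin D served as positive controls.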

HCT-116 = assay: Antiproliferative against human HCT116 cells at 10 uM; assay type: functional, cell-based; summary of the method: as §3
DLD-1 = assay: Antiproliferative against human DLD1 cells at 10 uM; assay type: functional, cell-based; summary of the method: as §3
RKO = assay: Antiproliferative against human RKO cells at 10 uM; assay type: functional, cell-based; summary of the method: as §3
A549 = assay: Antiproliferative against human A549 cells at 10 uM; assay type: functional, cell-based; summary of the method: as §3
HEK293 = assay: Antiproliferative against human HEK293 cells at 10 uM; assay type: functional, cell-based; summary of the method: as §3
[8] = Clearance in C57BL/6 mouse at 0.5 mg/kg, iv; assay type: ADME, organism-based; set-up: dose 0.5 mg/kg, route intravenous; details: in vivo
Summary of the method: (§4)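 Male C57BL/6 mice were dosed intravenously at 0.5 mg/kg and orally at 10 mg/kg. Clearance and Vss were taken from the iv arm. Cmax, AUCinf, half-life and oral bioavailability were taken from the oral arm. Values are given as mean ± deviation.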

[9] = Volume of distribution at steady state in C57BL/6 mouse at 0.5 mg/kg, iv; assay type: ADME, organism-based; set-up: dose 0.5 mg/kg, route intravenous; details: in vivo, read-out: Vdss; summary of the method: as §4
[10] = Cmax in C57BL/6 mouse at 10 mg/kg, po; assay type: ADME, organism-based; set-up: dose 10 mg/kg, route oral; details: in vivo; summary of the method: as §4
[11] = AUC (0 to infinity) in C57BL/6 mouse at 10 mg/kg, po; assay type: ADME, organism-based; set-up: dose 10 mg/kg, route oral, time infinity; details: plasma; summary of the method: as §4
[12] = Half life in C57BL/6 mouse at 10 mg/kg, po; assay type: ADME, organism-based; set-up: dose 10 mg/kg, route oral; details: in vivo; summary of the method: as §4
[13] = Oral bioavailability in C57BL/6 mouse at 10 mg/kg; assay type: ADME, organism-based; details: in vivo; summary of the method: as §4
[14] = biological target: T3, Peroxisome proliferator-activated receptor delta

IC50 [1] [nM] | IC50 [2] [nM] | IC50 [3] [nM] | IC50 [14] [nM] | SMILES | further results
> 10000 | > 10000 | 100 | – | O=C(NCCS(=O)(=O)c1ccc(C(F)(F)F)cn1)c1ccc(OC(F)(F)F)cc1 | –
> 10000 | > 10000 | > 10000 | – | O=C(NCCCS(=O)(=O)c1ccc(C(F)(F)F)cn1)c1ccc(Cl)cc1 | –
> 10000 | > 10000 | > 10000 | – | Cc1ccc(S(=O)(=O)CCNC(=O)c2ccc(Cl)cc2)nc1 | –
> 10000 | > 10000 | 1260 | – | O=C(NCCCS(=O)(=O)c1ccc(C(F)(F)F)cn1)c1ccc(OC(F)(F)F)cc1 | –
> 10000 | > 10000 | 200 | 126 | O=C(NCCS(=O)(=O)c1ccc(C(F)(F)F)cn1)c1ccc(Cl)cc1 | Activity (Homo sapiens [4]): Active; Activity (Homo sapiens [5]): Active; Activity (Homo sapiens [6]): Active; Activity (Homo sapiens [7]): inactive; Activity (SW480): inactive; Activity (HCT-116): inactive; Activity (DLD-1): inactive; Activity (RKO): inactive; Activity (A549): inactive; Activity (HEK293): inactive; clearance [8]: 39 mL/min/kg; Vd [9]: 1.7 L/kg; Cmax [10]: 881 ng/mL; AUC(0-inf) [11]: 3340 ng·h/mL; half-life [12]: 2.7 h; bioavailability [13]: 77%
> 10000 | > 10000 | 126 | 251 | Cc1cc(C(=O)NCCS(=O)(=O)c2ccc(C(F)(F)F)cn2)ccc1Cl | –
> 10000 | > 10000 | > 10000 | – | O=C(NCCS(=O)(=O)c1ccccn1)c1ccc(Cl)cc1 | –
> 10000 | > 10000 | 126 | 251 | O=C(NCCS(=O)(=O)c1ccc(C(F)(F)F)cn1)c1ccc(Cl)c(Br)c1 | –
– | > 10000 | 200 | 251 | O=C(NCCS(=O)(=O)c1ccc(C(F)(F)F)cn1)c1ccc(-c2ccccc2)cc1 | –
> 10000 | > 10000 | 158 | 200 | O=C(NCCS(=O)(=O)c1ccc(C(F)(F)F)cn1)c1ccc(Cl)cc1Cl | –
> 10000 | > 10000 | 316 | 200 | CC(C)Cc1ccc(C(=O)NCCS(=O)(=O)c2ccc(C(F)(F)F)cn2)cc1 | –
> 10000 | > 10000 | 1000 | – | O=C(NCCS(=O)(=O)c1ccc(C(F)(F)F)cn1)c1ccc(C2CCCCC2)cc1 | –

SMILES | IC50 [1] [nM] | IC50 [2] [nM] | IC50 [3] [nM] | IC50 [14] [nM] | further results
O=C(NCCS(=O)(=O)c1ccc(C(F)(F)F)cn1)c1ccc(Br)cc1F | > 10000 | > 10000 | 50.1 | 79.4 | –
COC(=O)c1sccc1S(=O)(=O)Nc1ccc(Nc2ccccc2)cc1OC | > 10000 | > 10000 | – | – | –
